Structures are written as SMILES. Several values for one entry are separate records, joined by “and”; a condition that tells them apart may be missing. Identical values can stand only once. Like-named read-outs stand apart in the source and are kept apart here. Marks after values point to notes of the source that are not given here.

The values that follow come from PMC5811788 (Journal of Clinical Pharmacology, 2017).

Data set [1] is classed as in vivo, healthy subjects (human). The following applies: for Geometric Mean Ratio (90%CI) of AUClast / Geometric Mean Ratio (90%CI) of Cmax / Geometric Mean Ratio (90%CI) of AUCinf: istradefylline + rifampin vs istradefylline alone; for AUC(0-t): AUClast. The procedure, abridged:
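Crossover in 20 healthy humans. Single oral 40 mg tablet of the test compound given after ≥8 h fast, alone (period 1) or on day 8 of rifampin 600 mg once daily (days 1–20, dosed 2 h after test compound). Venous plasma sampled predose to 312 h. Noncompartmental AUClast and AUCinf, reported as geometric means and geometric mean ratios with 90% CI.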

The nature of a further data set: Safety and tolerability. The format is in vivo, healthy subjects (human). The following applies: for Subjects who experienced AEs: 20 subjects.
The conditions of data set [2]: ref data on file; Kyowa Kirin Pharmaceutical Development, Inc.; cited from earlier work.
For data set [3] the following is noted: ref data on file; Kyowa Kirin Pharmaceutical Development, Inc.; cited from earlier work. This is another data set of the same source.
For data set [4] the following is noted: cited from earlier work.
The subject of data set [5] is cytochrome P450 (CYP) isoenzymes. The following applies: ref data on file; Kyowa Kirin Pharmaceutical Development, Inc.; cited from earlier work.
The conditions of data set [6]: in those who received various CYP3A4 inhibitors; 1449 healthy subjects and PD patients; cited from earlier work.
For data set [7] the following is noted: coadministration of ketoconazole, healthy subjects; cited from earlier work.
Another data set concerns P‐glycoprotein (P‐gp). The following applies: ref data on file; Kyowa Kirin Pharmaceutical Development, Inc.; cited from earlier work.
For data set [8] the following is noted: doses of 20 and 40 mg/day; cited from earlier work.
A further data set concerns A2A receptor. The following applies: A2A vs A1, A2B, A3; cited from earlier work.
Setting [9] is: istradefylline 40 mg + steady-state rifampin 600 mg/day, arithmetic mean (SD).
Where [10] appears, read: istradefylline 40 mg alone, arithmetic mean (SD).
[11] abbreviates: ln-transformed, istradefylline 40 mg + rifampin 600 mg/day, geometric mean (CV%).
[12] abbreviates: ln-transformed, istradefylline 40 mg alone, geometric mean (CV%).
Setting [13] is: metabolite-to-parent ratio, istradefylline 40 mg alone, arithmetic mean (SD).
Where [14] appears, read: during administration of the substance alone.
Setting [15] is: healthy subjects, independent of dose.

On to `CCn1c(=O)c2c(nc(/C=C/c3ccc(O)c(OC)c3)n2C)n(CC)c1=O` [M1 metabolite, 4′‐O‐monodesmethylated derivative of istradefylline], for which the “Exposure of metabolite in plasma as share of total drug exposure” value in [1] (generally) is less than 9%. Besides, in data set [1] (setting [9]), the AUCinf is 159 (47.6) ^b ng·h/mL, the AUClast is reported as 118 (44.3) ng·h/mL and the t1/2 is 17.6 (4.95) ^b h. Besides, in data set [1] (istradefylline 40 mg + steady-state rifampin 600 mg/day, median (min, max)), the Tmax is reported as 3.0 (1.0, 6.0) h. The AUClast in data set [1] (setting [10]) is on record as 123 (77.6) ng·h/mL. In addition, the Tmax in data set [1] (istradefylline 40 mg alone, median (min, max)) is given as 3.5 (2.0, 12.0) h. Besides, in data set [1], the “Geometric Mean Ratio (90%CI) of AUClast” value is 1.04 (0.90–1.21) and the “Geometric Mean Ratio (90%CI) of Cmax” value is 1.79 (1.59–2.01). In addition, in data set [1] (listed as istradefylline M1), the “Geometric Mean Ratio (90%CI) of AUClast” value worked out at 1.04 and the “Geometric Mean Ratio (90%CI) of Cmax” value is on record as 1.79. Further, the “All M/P ratios” value in data set [1] (istradefylline alone or with rifampin (M8: except M/P ratio for Cmax after coadministration)) is given as less than 9%. Further, in data set [1] (ln-transformed data), the “Change in AUClast during rifampin coadministration (GMR comparison)” value is reported as “+4%” and the “Change in Cmax during rifampin coadministration (GMR comparison)” value was “+79%”. Also, in data set [1] (setting [11]), the “AUClast, geometric mean” value is 110 (41.8) ng·h/mL and the “Cmax, geometric mean” value was 7.0 (29.0) ng/mL. In addition, in data set [1] (setting [12]), the “AUClast, geometric mean” value is recorded as 105 (61.4) ng·h/mL and the “Cmax, geometric mean” value is recorded as 3.90 (46.3) ng/mL. For the same compound, in data set [1] (setting [13]), the “M/P ratio (AUClast)” value is reported as 0.0134 (0.0078) and the “M/P ratio (Cmax)” value was 0.0241 (0.0045). In data set [1] (plasma, single oral istradefylline 40 mg alone, arithmetic mean (SD)), the Cmax was 4.34 (2.49) ng/mL.

The term Vd/F denotes the apparent distribution volume after extravascular dosing. The term half-life denotes the time needed for the level to fall by half in the phase considered. Higher therefore signals slow loss. By AUC(0-t) is commonly meant exposure summed from dosing to a finite time, without extrapolation to infinity. Read a high AUC(0-t) as high exposure. Turning to `CCn1c(=O)c2c(nc(/C=C/c3ccc(OC)c(OC)c3)n2C)n(CC)c1=O` [Istradefylline], the “Decrease in istradefylline exposure based on AUC values” in data set [1] (during coadministration of steady-state oral rifampin 600 mg/day) was approximately 80%. Also, in [1] (human, plasma, oral, 40 mg), the Cmax worked out at 171 ng/mL, the Tmax was found to be 2 h, the Vd/F was found to be 515 L and the half-life is 94.8 h. This compound registered an AUC(0-t) in data set [1] (human, plasma, oral, 40 mg, geometric mean, ln-transformed, istradefylline 40 mg alone, geometric mean (CV%)) of 9460 ng·h/mL. This compound also came in with an AUC(0-t) in data set [1] (human, plasma, oral, 40 mg, istradefylline 40 mg alone, arithmetic mean (SD)) of 9850 ng·h/mL. For the same compound, in [1] (human, plasma, po, 40 mg), the Cmax worked out at 181 ng/mL. Also, the CL/F in [1] (setting [9]) is given as 20.6 (6.7) L/h. The CL/F in [1] (setting [10]) is listed as 4.0 (1.5) L/h. For the same compound, the CL/F in data set [1] (istradefylline 40 mg alone, arithmetic mean (SD), listed as istradefylline) is 4.0 L/h and 4.00 L/h. For the same compound, in data set [1], the “Geometric Mean Ratio (90%CI) of AUCinf” value was 0.19 (0.18–0.20), the “Geometric Mean Ratio (90%CI) of AUClast” value is given as 0.21 (0.19–0.22) and the “Geometric Mean Ratio (90%CI) of Cmax” value is 0.55 (0.49–0.62). In [1] (listed as istradefylline), the “Geometric Mean Ratio (90%CI) of AUCinf” value is listed as 0.19, the “Geometric Mean Ratio (90%CI) of AUClast” value worked out at 0.21 and the “Geometric Mean Ratio (90%CI) of Cmax” value came to 0.55. Further, in the data set “Safety and tolerability” (during administration of istradefylline + rifampin), the “Subjects who experienced AEs” value is listed as 25%. The “Subjects who experienced AEs” value in “Safety and tolerability” (setting [14]) worked out at 20%. Further, the Tolerability result in “Safety and tolerability” (given alone or in combination with rifampin) is “well tolerated”. The “Treatment-related AEs (considered related to istradefylline)” value in the data set “Safety and tolerability” (while receiving istradefylline alone, mild, transient disturbance in attention, asthenia, intermittent dizziness) is reported as “single subject”. In addition, the Aqueous solubility entry in data set [2] is “poor aqueous solubility”. Moreover, the “Bound to plasma protein” value in data set [3] is reported as approximately 98%. In [4] (healthy subjects and PD patients), the “Dose proportionality of exposure (Cmax and AUC)” value was “directly proportional to istradefylline dose (up to 80 mg)”. In data set [4] (setting [15]), the “Apparent clearance (CL/F)” value was 4.1 to 6.0 L/h, the “Apparent volume of distribution (Vz/F)” value is 448 to 557 L and the “Terminal elimination half-life (t1/2)” value is 67 to 95 h. In [5], the “CYP isoenzymes partly involved in metabolism” value was “CYP1A2, 2B6, 2C8, 2C9, 2C18, and 2D6*1”; the “Main CYP isoenzymes involved in metabolism” value was “CYP1A1, 3A4, and 3A5”. In addition, in [6], the “Increase in AUC during the dosing interval at steady state (AUCss)” value is reported as 38%. In [7], the “Increase in AUCinf” value is recorded as 2.5 fold. Besides, the P-gp substrate entry in the data set on P‐glycoprotein (P‐gp) is given as “not a P‐gp substrate”. In data set [8], the “OFF time in PD patients” value is “statistically significant improvement in OFF time”. Moreover, the “In vitro affinity, selectivity among adenosine receptor subtypes” value in the data set on A2A receptor was “higher in vitro affinity toward the A2A receptor than for A1, A2B, and A3 receptors”.

As to `CO[C@H]1/C=C/O[C@@]2(C)Oc3c(C)c(O)c4c(O)c(c(/C=N/N5CCN(C)CC5)c(O)c4c3C2=O)NC(=O)/C(C)=C\C=C\[C@H](C)[C@H](O)[C@@H](C)[C@@H](O)[C@@H](C)[C@H](OC(C)=O)[C@@H]1C` [rifampin, reference compound], the “Subjects who experienced AEs” value in “Safety and tolerability” (setting [14]) was found to be 85%. The compound also returned a Subjects with chromaturia in “Safety and tolerability” (subjects receiving rifampin) of 70%.
